Test results published in ChEMBL document CHEMBL1149114, “Countering cooperative effects in protease inhibitors using constrained beta-strand-mimicking templates in focused combinatorial libraries” (J Med Chem, 2004).
pKi: −log10 of the molar value.

Each compound was assayed against T1, Human immunodeficiency virus type 1 protease (Human immunodeficiency virus 1, UniProt Q72874) (assay: (§1) Tested for inhibition of synthetic HIV-1 protease by using fluorometric assay).

| Compound | pKi |
| --- | --- |
| CC(C)[C@@H]1NC(=O)CCCCCOc2ccc(cc2)C[C@@H]([C@H](O)CN(C2CCCC2)S(=O)(=O)c2ccc(N)cc2)NC1=O | 8.52 |
| CC(C)CCN(C[C@@H](O)[C@@H]1Cc2ccc(cc2)OCCCCCC(=O)N[C@@H](C(C)C)C(=O)N1)NC(=O)NCc1ccccc1 | 6.50 |
| CCCCCCN(C[C@@H](O)[C@@H]1Cc2ccc(cc2)OCCCCCC(=O)N[C@@H](C(C)C)C(=O)N1)S(=O)(=O)c1ccc(N)cc1 | 7.85 |
| CCC(C)N(C[C@@H](O)[C@@H]1Cc2ccc(cc2)OCCCCCC(=O)N[C@@H](C(C)C)C(=O)N1)S(=O)(=O)c1ccc(N)cc1 (stereo not given in full) | 8.70 |
| CC(C)CCN(C[C@@H](O)[C@@H]1Cc2ccc(cc2)OCCCCCC(=O)N[C@@H](C(C)C)C(=O)N1)NC(=O)NC1CCCCC1 | 6.68 |
| CC(C)CCN(C[C@@H](O)[C@@H]1Cc2ccc(cc2)OCCCCCC(=O)N[C@@H](C(C)C)C(=O)N1)S(=O)(=O)c1ccc2ccccc2c1 | 9.00 |
| CC(C)CCN(C[C@@H](O)[C@@H]1Cc2ccc(cc2)OCCCCCC(=O)N[C@@H](C(C)C)C(=O)N1)S(=O)(=O)c1c(C(C)C)cc(C(C)C)cc1C(C)C | 5.33 |
| CC(C)[C@@H]1NC(=O)CCCCCOc2ccc(cc2)C[C@@H]([C@H](O)CN(CCCCCC(=O)O)S(=O)(=O)c2ccc(N)cc2)NC1=O | 7.22 |
| CC(C)[C@@H]1NC(=O)CCCCCOc2ccc(cc2)C[C@@H]([C@H](O)CN(CCc2ccccc2)S(=O)(=O)c2ccc(N)cc2)NC1=O | 8.10 |
| CC(=O)Nc1ccc(S(=O)(=O)N(CCC(C)C)C[C@@H](O)[C@@H]2Cc3ccc(cc3)OCCCCCC(=O)N[C@@H](C(C)C)C(=O)N2)cc1 | 8.00 |
| COc1ccc(CCN(C[C@@H](O)[C@@H]2Cc3ccc(cc3)OCCCCCC(=O)N[C@@H](C(C)C)C(=O)N2)S(=O)(=O)c2ccc(N)cc2)cc1 | 8.52 |
| CC(C)CCN(C[C@@H](O)[C@@H]1Cc2ccc(cc2)OCCCCCC(=O)N[C@@H](C(C)C)C(=O)N1)S(=O)(=O)c1cccc([N+](=O)[O-])c1 | 6.84 |
| CC(C)CCN(C[C@@H](O)[C@@H]1Cc2ccc(cc2)OCCCCCC(=O)N[C@@H](C(C)C)C(=O)N1)S(=O)(=O)c1cccc2cccnc12 | 6.53 |

What follows are compounds tested against T1, Human immunodeficiency virus type 1 protease (assay: as §1).
How it was run: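 Synthetic HIV-1 PR (SF2 isolate; C67B, C95B, Q7K, L33I mutations, B = L-α-aminobutyric acid) solubilized in 6 M Gu·HCl, refolded 60 min in phosphate pH 7.0/glycerol/BSA buffer. Continuous fluorimetric assay with 50 μM Abz-Thr-Ile-Nle-Phe(p-NO2)-Gln-Arg-NH2 in MES pH 6.5, 100 mM NaCl, 10% glycerol, I = 0.1 M, 37 °C, varying inhibitor. Ki from Dixon or Henderson plots; Km from Hanes plot.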

| Compound | pKi |
| --- | --- |
| CC[C@@H](C)[C@@H]1NC(=O)[C@@H](NC[C@@H](O)[C@H](Cc2ccccc2)NC(=O)[C@H](C(C)C)N2CCCC2=O)Cc2ccc(cc2)OCCCNC1=O | 9.00 |
| CC[C@@H](C)[C@@H]1NC(=O)[C@@H](NC[C@@H](O)[C@H](Cc2ccccc2)NC(=O)[C@@H](NC(=O)[C@H](CC(C)C)NC(C)=O)C(C)C)Cc2ccc(cc2)OCCCNC1=O | 9.22 |
| CC[C@@H](C)[C@@H]1NC(=O)[C@@H](NC[C@@H](O)[C@@H]2Cc3ccc(cc3)OCCCCC(=O)N[C@@H](C(C)C)C(=O)N2)Cc2ccc(cc2)OCCCNC1=O | 8.30 |
| CC[C@@H](C)[C@@H]1NC(=O)[C@@H](NC[C@H](Cc2ccccc2)NC(=O)OC(C)(C)C)Cc2ccc(cc2)OCCCNC1=O | 7.36 |
| CC[C@@H](C)[C@@H]1NC(=O)[C@@H](NC[C@@H](O)[C@H](Cc2ccccc2)NC(=O)OC(C)(C)C)Cc2ccc(cc2)OCCCNC1=O | 8.40 |
| CC[C@@H](C)[C@@H]1NC(=O)[C@@H](NC[C@@H](O)[C@H](Cc2ccccc2)NC(=O)OC2CCOC2)Cc2ccc(cc2)OCCCNC1=O (stereo not given in full) | 8.40 |
| CC[C@@H](C)[C@@H]1NC(=O)[C@@H](NC[C@@H](O)[C@H](Cc2ccccc2)NC(=O)c2cccc(C)c2)Cc2ccc(cc2)OCCCNC1=O | 7.82 |
| CC(C)CCN(C[C@@H](O)[C@@H]1Cc2ccc(cc2)OCCCCC(=O)N[C@@H](C(C)C)C(=O)N1)S(=O)(=O)c1ccccc1 | 9.40 |
| CC(C)CCN(C[C@@H](O)[C@@H]1Cc2ccc(cc2)OCCCCCC(=O)N[C@@H](C(C)C)C(=O)N1)S(=O)(=O)c1ccccc1 | 8.80 |
| CC[C@H](C)[C@H](NC(=O)[C@@H](NC(=O)[C@@H]1CCCN1)C(C)C)C(=O)NCC(O)C1Cc2ccc(cc2)OCCCC(=O)NC(CC(N)=O)C(=O)N1 (stereo not given in full) | 7.92 |
| CC(C)(C)N(CC(O)C1Cc2ccc(cc2)OCCCC(=O)NC(CC(N)=O)C(=O)N1)C(=O)C1CCCCN1 (stereo not given) | 7.92 |
| CC(C)CCN(C[C@@H](O)[C@@H]1Cc2ccc(cc2)OCCCC(=O)N[C@@H](C(N)=O)C(=O)N1)S(=O)(=O)c1ccccc1 | 9.00 |
